Measurements collected from several papers.
Protocols differ between the studies behind these lines.
Target: Dual specificity tyrosine-phosphorylation-regulated kinase 1A (DYRK1A, Homo sapiens, UniProt Q13627)
Read-out: enzyme activity
Mode: inhibitor

For `O=C(Nc1cnn(-c2csc(C(=O)NC3COC3)c2)c1)Nc1c(F)cccc1Cl`, the remaining activity was 75.1% (5 µM).
`CC(C)(C)c1nc2c(s1)c1nc(N)ncc1c1ccc(NS(=O)(=O)c3c(F)cccc3F)c(F)c12` has a remaining activity of 88% (radiometric; 1 µM).
`COc1cc(Nc2cnc(C#N)c(O[C@H](C)CN(C)C)n2)ncc1-c1cnn(C)c1` has a remaining activity of 91% (radiometric; 1 µM).
With `CCN(CC)CCNC(=O)c1c(C)[nH]c(/C=C2\C(=O)Nc3ccc(Cl)cc32)c1C` the remaining activity was 47.2% (0.5 µM).
`O=C(O)c1ccc2c(c1)nc(Nc1ccc(Cl)cc1)c1ncncc12` has a remaining activity of 3% (radiometric; 1 µM).
The remaining activity of `Oc1cccc(-c2nc(N3CCOCC3)c3oc4ncccc4c3n2)c1` is reported as 59% (10 µM).
`CC(C)(C)C(=O)c1sc(NC2CCCCC2)nc1N` has a remaining activity of 88% (10 µM).
With `O=C(O)c1ccc2c(c1)nc(NCCc1ccccc1)c1ccncc12` the remaining activity was 10% (radiometric; 1 µM).
For `O=c1cc(-c2cccc3c2Sc2ccccc2S3)oc(N2CCOCC2)c1`, the remaining activity was 95% (0.5 µM).
`O=C(O)c1ccc2c(c1)nc(NCCc1ccccc1)c1ncncc12` has a remaining activity of 19% (radiometric; 1 µM).
With `COc1cc2nccc(Oc3ccc(NC(=S)NC(=O)c4ccccc4C)cc3)c2cc1OC` the remaining activity was 95.4% (0.5 µM).
`O=C(O)c1ccc2c(c1)nc(Nc1ccc3ccccc3c1)c1ccncc12` gave a remaining activity of 2% (radiometric; 1 µM).
For `CC(C)(O)[C@H]1CC[C@H](Nc2ccc3ncc(-c4cccc(C(F)(F)F)c4)n3n2)CC1`, the remaining activity was 22.1% (1 µM).
The remaining activity of `O=C(O)c1ccc2c(c1)nc(Nc1cccc(F)c1)c1ccncc12` is reported as 0% (radiometric; 1 µM).
The remaining activity of `Cc1sc(C(=O)NC2COC2)cc1-n1cc(NC(=O)Nc2c(F)cccc2Cl)cn1` is reported as 95.5% (10 µM).
